In ChEMBL document CHEMBL1147105, “In vitro and in vivo activities of PD 0305970 and PD 0326448, new bacterial gyrase/topoisomerase inhibitors with potent antibacterial activities versus multidrug-resistant gram-positive and fastidious organism groups” (2007):

Tests used:
[1] = tested on: Staphylococcus epidermidis; assay: Antibacterial activity against oxacillin-resistant Staphylococcus epidermidis; type: functional
Procedure, shortened: (§1)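 Broth microdilution MIC per CLSI guidelines, incubated at 35°C. Cation-adjusted Mueller-Hinton broth for nonfastidious organisms and staphylococci. Streptococci tested in the same broth with 3% lysed horse blood. Anaerobes tested in supplemented Brucella broth inside an anaerobe chamber (5% CO2, 5% H2, 90% N2), read after 48 h. Strains were mainly recent clinical isolates with confirmed identity.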

Burkholderia cepacia = assay: Antibacterial activity against Burkholderia cepacia; type: functional
Procedure, shortened: (§2)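 Broth microdilution MIC following CLSI guidelines, in cation-adjusted Mueller-Hinton broth, incubated at 35°C. Recent clinical isolates and reference strains, with identity confirmed by automated and standard microbiological methods. Results reported as MIC range, MIC50 and MIC90.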

Streptococcus pyogenes = assay: Antibacterial activity against Streptococcus pyogenes; type: functional
Procedure, shortened: (§3)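 Broth microdilution MIC following CLSI guidelines, in cation-adjusted Mueller-Hinton broth with 3% lysed horse blood. Plates incubated at 35°C. Clinical isolates and reference strains, with identity confirmed by standard microbiological methods.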

Enterococcus faecalis [2] = assay: Antibacterial activity against Enterococcus faecalis; type: functional; procedure, shortened: as §1
Enterobacter cloacae = assay: Antibacterial activity against Enterobacter cloacae; type: functional; procedure, shortened: as §2
Corynebacterium jeikeium = assay: Antibacterial activity against Corynebacterium jeikeium; type: functional
Procedure, shortened: (§4)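 Broth microdilution MIC following CLSI guidelines, in cation-adjusted Mueller-Hinton broth containing 3% lysed horse blood, incubated at 35°C. Clinical isolates with identity confirmed. Reported as MIC range, MIC50 and MIC90.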

Enterococcus faecalis [3] = assay: Antibacterial activity against beta-lactamase positive Enterococcus faecalis; type: functional
Procedure, shortened: (§5)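 MIC by CLSI broth microdilution for nonfastidious organisms, in cation-adjusted Mueller-Hinton broth incubated at 35°C.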

[4] = tested on: Staphylococcus haemolyticus; assay: Antibacterial activity against Staphylococcus haemolyticus; type: functional; procedure, shortened: as §4
Fusobacterium sp. = assay: Antibacterial activity against Fusobacterium sp.; type: functional
Procedure, shortened: (§6)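 Anaerobic broth microdilution MIC following CLSI guidelines, in supplemented Brucella broth. Run in an anaerobe chamber under 5% CO2, 5% H2 and 90% N2 at 35°C, and read after 48 h. Reported as MIC range, MIC50 and MIC90.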

Escherichia coli = assay: Antibacterial activity against Escherichia coli; type: functional; procedure, shortened: as §2
Shigella sonnei = assay: Antibacterial activity against Shigella sonnei; type: functional; procedure, shortened: as §2
Salmonella enteritidis = assay: Antibacterial activity against Salmonella enterica serovar Enteritidis; type: functional, Salmonella enterica subsp. enterica serovar Enteritidis; procedure, shortened: as §2
Haemophilus influenzae [5] = assay: Antibacterial activity against beta-lactamase positive Haemophilus influenzae; type: functional
Procedure, shortened: (§7)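 Broth microdilution MIC following CLSI guidelines, in Haemophilus test medium at 35°C.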

Staphylococcus aureus [6] = assay: Antibacterial activity against oxacillin and levofloxacin-resistant Staphylococcus aureus; type: functional; procedure, shortened: as §1
Haemophilus influenzae [7] = assay: Antibacterial activity against beta-lactamase negative Haemophilus influenzae; type: functional; procedure, shortened: as §7
Neisseria gonorrhoeae = assay: Antibacterial activity against Neisseria gonorrhoeae; type: functional
Procedure, shortened: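 MIC by broth microdilution in gonococcal broth, incubated at 35°C in 5% CO2. Reported as MIC range, MIC50 and MIC90.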

Enterococcus gallinarum = assay: Antibacterial activity against Enterococcus gallinarum; type: functional
Cutibacterium acnes = assay: Antibacterial activity against Propionibacterium acnes; type: functional
[8] = tested on: Peptostreptococcus anaerobius; assay: Antibacterial activity against Peptostreptococcus anaerobius; type: functional; procedure, shortened: as §6
Prevotella sp. = assay: Antibacterial activity against Prevotella sp.; type: functional; procedure, shortened: as §6
Morganella morganii = assay: Antibacterial activity against Morganella morganii; type: functional; procedure, shortened: as §2
Citrobacter koseri = assay: Antibacterial activity against Citrobacter diversus; type: functional; procedure, shortened: as §2
Actinomyces sp. = assay: Antibacterial activity against Actinomyces sp.; type: functional
Bacteroides fragilis = assay: Antibacterial activity against Bacteroides fragilis; type: functional; procedure, shortened: as §6
Streptococcus salivarius = assay: Antibacterial activity against Streptococcus salivarius; type: functional; procedure, shortened: as §3
Staphylococcus warneri = assay: Antibacterial activity against Staphylococcus warneri; type: functional; procedure, shortened: as §2
Serratia marcescens = assay: Antibacterial activity against Serratia marcescens; type: functional; procedure, shortened: as §2
Shigella dysenteriae = assay: Antibacterial activity against Shigella dysenteriae; type: functional
[9] = tested on: Staphylococcus saprophyticus; assay: Antibacterial activity against Staphylococcus saprophyticus; type: functional; procedure, shortened: as §2
Clostridioides difficile = assay: Antibacterial activity against Clostridium difficile; type: functional; procedure, shortened: as §6
Bacteroides ovatus = assay: Antibacterial activity against Bacteroides ovatus; type: functional; procedure, shortened: as §6
Prevotella bivia = assay: Antibacterial activity against Prevotella bivia; type: functional; procedure, shortened: as §6
Proteus mirabilis = assay: Antibacterial activity against Proteus mirabilis; type: functional; procedure, shortened: as §2
Corynebacterium sp. = assay: Antibacterial activity against Corynebacterium sp.; type: functional; procedure, shortened: as §4
Fusobacterium nucleatum = assay: Antibacterial activity against Fusobacterium nucleatum; type: functional; procedure, shortened: as §6
Pseudomonas aeruginosa = assay: Antibacterial activity against Pseudomonas aeruginosa; type: functional; procedure, shortened: as §2
[10] = tested on: Fusobacterium necrophorum; assay: Antibacterial activity against Fusobacterium necrophorum; type: functional; procedure, shortened: as §6
[11] = tested on: Enterococcus casseliflavus; assay: Antibacterial activity against Enterococcus casseliflavus; type: functional
Clostridium perfringens = assay: Antibacterial activity against Clostridium perfringens; type: functional; procedure, shortened: as §1
Acinetobacter sp. = assay: Antibacterial activity against Acinetobacter sp.; type: functional; procedure, shortened: as §2
Proteus vulgaris = assay: Antibacterial activity against Proteus vulgaris; type: functional; procedure, shortened: as §2
Moraxella catarrhalis = assay: Antibacterial activity against beta-lactamase negative Moraxella catarrhalis; type: functional
Streptococcus mitis = assay: Antibacterial activity against Streptococcus mitis; type: functional; procedure, shortened: as §3
Prevotella buccae = assay: Antibacterial activity against Prevotella buccae; type: functional; details: Segatella buccae; procedure, shortened: as §6
Klebsiella pneumoniae = assay: Antibacterial activity against Klebsiella pneumoniae; type: functional; procedure, shortened: as §2
Staphylococcus aureus [12] = assay: Antibacterial activity against oxacillin-resistant Staphylococcus aureus; type: functional; procedure, shortened: as §1
Streptococcus pneumoniae = assay: Antibacterial activity against penicillin-intermediate resistant Streptococcus pneumoniae; type: functional; procedure, shortened: as §1
Enterococcus faecium = assay: Antibacterial activity against VanA-resistant Enterococcus faecium; type: functional; procedure, shortened: as §1
Staphylococcus aureus [13] = assay: Antibacterial activity against oxacillin-susceptible Staphylococcus aureus; type: functional; procedure, shortened: as §5

Molecule `C[C@H]1COc2c(N3CCN(C)CC3)c(F)cc3c(=O)c(C(=O)O)cn1c23.C[C@H]1COc2c(N3CCN(C)CC3)c(F)cc3c(=O)c(C(=O)O)cn1c23.O` [LEVOFLOXACIN] has an MIC50 [1] of 8 µg/mL, an MIC90 [1] of 64 µg/mL and an MIC50 (Burkholderia cepacia) of 4 µg/mL. For the same molecule, the MIC90 (Burkholderia cepacia) was 16 µg/mL, the MIC50 (Streptococcus pyogenes) was 0.5 µg/mL and the MIC90 (Streptococcus pyogenes) was 2 µg/mL. It also gave an MIC50 (Enterococcus faecalis [2]) of 16 µg/mL, an MIC90 (Enterococcus faecalis [2]) of 32 µg/mL and an MIC50 (Enterobacter cloacae) of 0.06 µg/mL. It also gave an MIC90 (Enterobacter cloacae) of 1 µg/mL, an MIC50 (Corynebacterium jeikeium) of 0.25 µg/mL and an MIC90 (Corynebacterium jeikeium) of 0.5 µg/mL. It also gave an MIC (Enterococcus faecalis [3]) of 0.5 µg/mL, an MIC50 [4] of 0.25 µg/mL and an MIC90 [4] of 32 µg/mL. For the same molecule, the MIC (Fusobacterium sp.) was 0.03 µg/mL, the MIC50 (Escherichia coli) was 0.03 µg/mL and the MIC90 (Escherichia coli) was 1 µg/mL. The MIC50 (Shigella sonnei) was 0.03 µg/mL, the MIC90 (Shigella sonnei) was 0.06 µg/mL and the MIC50 (Salmonella enteritidis) was 0.03 µg/mL. The MIC90 (Salmonella enteritidis) was 0.06 µg/mL, the MIC50 (Haemophilus influenzae [5]) was 0.008 µg/mL and the MIC90 (Haemophilus influenzae [5]) was 0.015 µg/mL. For the same molecule, the MIC50 (Staphylococcus aureus [6]) was 32 µg/mL, the MIC90 (Staphylococcus aureus [6]) was 64 µg/mL and the MIC50 (Haemophilus influenzae [7]) was 0.015 µg/mL. The MIC90 (Haemophilus influenzae [7]) was 0.03 µg/mL, the MIC50 (Neisseria gonorrhoeae) was 0.008 µg/mL and the MIC90 (Neisseria gonorrhoeae) was 0.008 µg/mL. For the same molecule, the MIC50 (Enterococcus gallinarum) was 1 µg/mL, the MIC90 (Enterococcus gallinarum) was 2 µg/mL and the MIC50 (Cutibacterium acnes) was 2 µg/mL. For the same molecule, the MIC90 (Cutibacterium acnes) was 64 µg/mL, the MIC [8] was 0.125 µg/mL and the MIC50 (Prevotella sp.) was 1 µg/mL. It also gave an MIC90 (Prevotella sp.) of 2 µg/mL, an MIC50 (Morganella morganii) of 0.125 µg/mL and an MIC90 (Morganella morganii) of 16 µg/mL. For the same molecule, the MIC50 (Citrobacter koseri) was 0.03 µg/mL, the MIC90 (Citrobacter koseri) was 0.06 µg/mL and the MIC (Actinomyces sp.) was 0.25 µg/mL. The MIC50 (Bacteroides fragilis) was 4 µg/mL, the MIC90 (Bacteroides fragilis) was 32 µg/mL and the MIC50 (Streptococcus salivarius) was 1 µg/mL. The MIC90 (Streptococcus salivarius) was 1 µg/mL, the MIC (Staphylococcus warneri) was 0.125 µg/mL and the MIC50 (Serratia marcescens) was 0.125 µg/mL. For the same molecule, the MIC90 (Serratia marcescens) was 4 µg/mL, the MIC50 (Shigella dysenteriae) was 0.03 µg/mL and the MIC90 (Shigella dysenteriae) was 0.06 µg/mL. For the same molecule, the MIC50 [9] was 0.25 µg/mL, the MIC90 [9] was 0.5 µg/mL and the MIC50 (Clostridioides difficile) was 0.5 µg/mL. The MIC90 (Clostridioides difficile) was 0.5 µg/mL, the MIC50 (Bacteroides ovatus) was 8 µg/mL and the MIC90 (Bacteroides ovatus) was 32 µg/mL. The MIC50 (Prevotella bivia) was 1 µg/mL, the MIC90 (Prevotella bivia) was 2 µg/mL and the MIC50 (Proteus mirabilis) was 0.125 µg/mL. It also gave an MIC90 (Proteus mirabilis) of 2 µg/mL, an MIC50 (Corynebacterium sp.) of 0.5 µg/mL and an MIC90 (Corynebacterium sp.) of 32 µg/mL. The MIC (Fusobacterium nucleatum) was 0.03 µg/mL, the MIC50 (Pseudomonas aeruginosa) was 1 µg/mL and the MIC90 (Pseudomonas aeruginosa) was 64 µg/mL. It also gave an MIC [10] of 0.03 µg/mL, an MIC50 [11] of 2 µg/mL and an MIC90 [11] of 2 µg/mL. For the same molecule, the MIC90 (Clostridium perfringens) was 0.5 µg/mL, the MIC50 (Acinetobacter sp.) was 0.125 µg/mL and the MIC90 (Acinetobacter sp.) was 16 µg/mL. For the same molecule, the MIC (Proteus vulgaris) was 0.03 µg/mL, the MIC50 (Moraxella catarrhalis) was 0.03 µg/mL and the MIC90 (Moraxella catarrhalis) was 0.06 µg/mL. It also gave an MIC50 (Streptococcus mitis) of 1 µg/mL, an MIC90 (Streptococcus mitis) of 1 µg/mL and an MIC50 (Prevotella buccae) of 1 µg/mL. It also gave an MIC90 (Prevotella buccae) of 2 µg/mL, an MIC50 (Klebsiella pneumoniae) of 0.06 µg/mL and an MIC90 (Klebsiella pneumoniae) of 0.5 µg/mL. For the same molecule, the MIC50 (Staphylococcus aureus [12]) was 8 µg/mL, the MIC90 (Staphylococcus aureus [12]) was 8 µg/mL and the MIC50 (Streptococcus pneumoniae) was 1 µg/mL. It also gave an MIC90 (Streptococcus pneumoniae) of 1 µg/mL, an MIC50 (Enterococcus faecium) of 64 µg/mL and an MIC90 (Enterococcus faecium) of 64 µg/mL. The MIC50 (Staphylococcus aureus [13]) was 0.25 µg/mL and the MIC90 (Staphylococcus aureus [13]) was 0.25 µg/mL.
